Laboratory results published in ChEMBL document CHEMBL1142193, “Dual targeting of GyrB and ParE by a novel aminobenzimidazole class of antibacterial compounds” (2007).
≈ marks a conversion by molar mass, not a printed value.

Legend:
Haemophilus influenzae [1] = test: Antibacterial activity against novobiocin-resistant Haemophilus influenzae ATCC 51907 with GyrB R140H mutation after 18 to 20 hrs; format: functional
Summary of the method: (§1)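 MICs followed CLSI guidelines. Strains were grown overnight at 35°C on solid medium. Inocula were prepared with a Prompt system. Compounds were serially diluted twofold in 100% DMSO at 200x and diluted 1:200 into medium, for a final 0.5% DMSO. Plates were incubated at 35°C for 18 to 20 h and read visually. A twofold MIC variation was taken as assay error.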

Staphylococcus aureus [2] = test: Antibacterial activity against Staphylococcus aureus ATCC 29213 carrying plasmid expressing GyrB T173I mutant; format: functional
Staphylococcus aureus [3] = test: Antibacterial activity against Staphylococcus aureus ATCC 29213 with GyrB T173I and GrlB T166A mutation after 18 to 20 hrs; format: functional; summary of the method: as §1
Staphylococcus aureus [4] = test: Antibacterial activity against Staphylococcus aureus ATCC 29213 with GyrB T173N mutation without plasmid; format: functional
Enterococcus faecalis [5] = test: Antibacterial activity against Enterococcus faecalis ATCC 29212 with ParE T169A mutation after 18 to 20 hrs; format: functional; summary of the method: as §1
Staphylococcus aureus [6] = test: Antibacterial activity against Staphylococcus aureus ATCC 29213 with GyrB T173N and GrlB T166A mutation after 18 to 20 hrs; format: functional; summary of the method: as §1
Enterococcus faecalis [7] = test: Antibacterial activity against Enterococcus faecalis ATCC 29212 after 18 to 20 hrs; format: functional; summary of the method: as §1
Staphylococcus aureus [8] = test: Antibacterial activity against Staphylococcus aureus ATCC 29213 with GyrB T173I mutation without plasmid; format: functional
Haemophilus influenzae [9] = test: Antibacterial activity against Haemophilus influenzae ATCC 51907 with GyrB T169I mutation after 18 to 20 hrs; format: functional; summary of the method: as §1
Staphylococcus aureus [10] = test: Antibacterial activity against Staphylococcus aureus ATCC 29213 with GyrB T173N mutation after 18 to 20 hrs; format: functional; summary of the method: as §1
Enterococcus faecalis [11] = test: Antibacterial activity against Enterococcus faecalis ATCC 29212 with GyrB T167I mutation after 18 to 20 hrs; format: functional; summary of the method: as §1
Enterococcus faecalis [12] = test: Antibacterial activity against Enterococcus faecalis ATCC 29212 with GyrB T167A mutation after 18 to 20 hrs; format: functional; summary of the method: as §1
Haemophilus influenzae [13] = test: Antibacterial activity against novobiocin-resistant Haemophilus influenzae ATCC 51907 with GyrB R140C mutation after 18 to 20 hrs; format: functional; summary of the method: as §1
Staphylococcus aureus [14] = test: Antibacterial activity against novobiocin-resistant Staphylococcus aureus ATCC 29213 with GyrB R144I mutation after 18 to 20 hrs; format: functional; summary of the method: as §1
Enterococcus faecalis [15] = test: Antibacterial activity against Enterococcus faecalis ATCC 29212 with GyrB T167A and ParE T169A mutation after 18 to 20 hrs; format: functional; summary of the method: as §1
Streptococcus pneumoniae [16] = test: Antibacterial activity against Streptococcus pneumoniae ATCC BAA-255 with ParE T172A mutation after 18 to 20 hrs; format: functional; summary of the method: as §1
Staphylococcus aureus [17] = test: Antibacterial activity against Staphylococcus aureus ATCC 29213 carrying plasmid expressing wild type GyrB; format: functional
Haemophilus influenzae [18] = test: Antibacterial activity against Haemophilus influenzae ATCC 51907 after 18 to 20 hrs; format: functional; summary of the method: as §1
Staphylococcus aureus [19] = test: Antibacterial activity against Staphylococcus aureus ATCC 29213 carrying plasmid expressing GyrB T173N mutant; format: functional
Enterococcus faecalis [20] = test: Antibacterial activity against Enterococcus faecalis ATCC 29212 with GyrB T167I and ParE T169A mutation after 18 to 20 hrs; format: functional; summary of the method: as §1
Escherichia coli = test: Reduction in steady-state levels of supercoiled pUC18 in Escherichia coli CAG12184 tolC mutant; format: functional, organism-based
Summary of the method: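 Cells carrying pUC18 grown at 37°C in caMHB with 100 µg/ml ampicillin to OD600 0.5, then exposed 1 h at 37°C with shaking to a twofold dilution series spanning the MIC. Plasmid isolated, concentrated, run on 1% TBE-agarose alongside supercoiled markers for 16 h, stained with ethidium bromide.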

Staphylococcus aureus [21] = test: Antibacterial activity against Staphylococcus aureus ATCC 29213 after 18 to 20 hrs; format: functional; summary of the method: as §1
Staphylococcus aureus [22] = test: Antibacterial activity against Staphylococcus aureus ATCC 29213 with GyrB T173I mutation after 18 to 20 hrs; format: functional; summary of the method: as §1
Staphylococcus aureus [23] = test: Antibacterial activity against Staphylococcus aureus ATCC 29213 carrying plasmid expressing GyrB R144I mutant; format: functional
Streptococcus pneumoniae [24] = test: Antibacterial activity against Streptococcus pneumoniae ATCC BAA-255 with GyrB T172A and ParE T172A mutation after 18 to 20 hrs; format: functional; summary of the method: as §1
Haemophilus influenzae [25] = test: Antibacterial activity against novobiocin-resistant Haemophilus influenzae ATCC 51907 with GyrB R140L mutation after 18 to 20 hrs; format: functional; summary of the method: as §1
Streptococcus pneumoniae [26] = test: Antibacterial activity against Streptococcus pneumoniae ATCC BAA-255 after 18 to 20 hrs; format: functional; summary of the method: as §1
Staphylococcus aureus [27] = test: Antibacterial activity against Staphylococcus aureus ATCC 29213 without plasmid; format: functional
Streptococcus pneumoniae [28] = test: Antibacterial activity against Streptococcus pneumoniae ATCC BAA-255 with ParE T172I mutation after 18 to 20 hrs; format: functional; summary of the method: as §1
Streptococcus pneumoniae [29] = test: Antibacterial activity against novobiocin-resistant Streptococcus pneumoniae ATCC BAA-255 with GyrB S127L mutation after 18 to 20 hrs; format: functional; summary of the method: as §1
Staphylococcus aureus [30] = test: Antibacterial activity against Staphylococcus aureus ATCC 29213 with GyrB R144I mutation without plasmid; format: functional

Compound | MIC (Haemophilus influenzae [1]) [µg/mL] | MIC (Staphylococcus aureus [2]) [µg/mL] | MIC (Staphylococcus aureus [3]) [µg/mL] | MIC (Staphylococcus aureus [4]) [µg/mL] | MIC (Enterococcus faecalis [5]) [µg/mL] | MIC (Staphylococcus aureus [6]) [µg/mL] | MIC (Enterococcus faecalis [7]) [µg/mL] | MIC (Staphylococcus aureus [8]) [µg/mL] | MIC (Haemophilus influenzae [9]) [µg/mL] | MIC (Staphylococcus aureus [10]) [µg/mL] | MIC (Enterococcus faecalis [11]) [µg/mL] | MIC (Enterococcus faecalis [12]) [µg/mL] | MIC (Haemophilus influenzae [13]) [µg/mL] | MIC (Staphylococcus aureus [14]) [µg/mL] | MIC (Enterococcus faecalis [15]) [µg/mL] | MIC (Streptococcus pneumoniae [16]) [µg/mL] | MIC (Staphylococcus aureus [17]) [µg/mL] | MIC (Haemophilus influenzae [18]) [µg/mL] | MIC (Staphylococcus aureus [19]) [µg/mL] | MIC (Enterococcus faecalis [20]) [µg/mL] | also measured
CCNC(=O)Nc1nc2cc(-c3cccnc3)cc(-c3ncccc3F)c2[nH]1 | 1 (≈ 2.66 µM) | 0.13 (≈ 0.345 µM) | 4 (≈ 10.6 µM) | 0.25 (≈ 0.664 µM) | 0.064 (≈ 0.17 µM) | > 8 | 0.032 (≈ 0.085 µM) | 0.25 (≈ 0.664 µM) | > 64 | 0.5 (≈ 1.33 µM) | 0.064 (≈ 0.17 µM) | 0.032 (≈ 0.085 µM) | 1 (≈ 2.66 µM) | 0.06 (≈ 0.159 µM) | 0.5 (≈ 1.33 µM) | 0.016 (≈ 0.0425 µM) | 0.06 (≈ 0.159 µM) | 1 (≈ 2.66 µM) | 0.25 (≈ 0.664 µM) | 1 (≈ 2.66 µM) | Activity (Escherichia coli): Dose-dependent effect; MIC (Staphylococcus aureus [21]): 0.03 µg/mL (≈ 0.0797 µM); MIC (Staphylococcus aureus [22]): 0.5 µg/mL (≈ 1.33 µM); MIC (Staphylococcus aureus [23]): 0.06 µg/mL (≈ 0.159 µM); MIC (Streptococcus pneumoniae [24]): 0.25 µg/mL (≈ 0.664 µM); MIC (Haemophilus influenzae [25]): 1 µg/mL (≈ 2.66 µM); MIC (Streptococcus pneumoniae [26]): 0.004 µg/mL (≈ 0.0106 µM); MIC (Staphylococcus aureus [27]): 0.06 µg/mL (≈ 0.159 µM); MIC (Streptococcus pneumoniae [28]): 0.016 µg/mL (≈ 0.0425 µM); MIC (Streptococcus pneumoniae [29]): 0.002 µg/mL (≈ 0.00531 µM); MIC (Staphylococcus aureus [30]): 0.06 µg/mL (≈ 0.159 µM)
CO[C@@H]1[C@@H](OC(N)=O)[C@@H](O)[C@H](Oc2ccc3c(O)c(NC(=O)c4ccc(O)c(CC=C(C)C)c4)c(=O)oc3c2C)OC1(C)C [NOVOBIOCIN] | 4 (≈ 6.53 µM) | 0.5 (≈ 0.816 µM) | 2 (≈ 3.26 µM) | 0.25 (≈ 0.408 µM) | 8 (≈ 13.1 µM) | 0.25 (≈ 0.408 µM) | 8 (≈ 13.1 µM) | 2 (≈ 3.26 µM) | 0.25 (≈ 0.408 µM) | 0.25 (≈ 0.408 µM) | 32 (≈ 52.2 µM) | 16 (≈ 26.1 µM) | 8 (≈ 13.1 µM) | 8 (≈ 13.1 µM) | 16 (≈ 26.1 µM) | 0.5 (≈ 0.816 µM) | 0.13 (≈ 0.212 µM) | 0.064 (≈ 0.104 µM) | 0.13 (≈ 0.212 µM) | 16 (≈ 26.1 µM) | MIC (Staphylococcus aureus [21]): 0.13 µg/mL (≈ 0.212 µM); MIC (Staphylococcus aureus [22]): 1 µg/mL (≈ 1.63 µM); MIC (Staphylococcus aureus [23]): 8 µg/mL (≈ 13.1 µM); MIC (Streptococcus pneumoniae [24]): 4 µg/mL (≈ 6.53 µM); MIC (Haemophilus influenzae [25]): 4 µg/mL (≈ 6.53 µM); MIC (Streptococcus pneumoniae [26]): 0.5 µg/mL (≈ 0.816 µM); MIC (Staphylococcus aureus [27]): 0.13 µg/mL (≈ 0.212 µM); MIC (Streptococcus pneumoniae [28]): 0.5 µg/mL (≈ 0.816 µM); MIC (Streptococcus pneumoniae [29]): 8 µg/mL (≈ 13.1 µM); MIC (Staphylococcus aureus [30]): 8 µg/mL (≈ 13.1 µM)
